Assay: Toxicity liver stage against HepG2, at 10uM
Assay type: cell-based
Design: test concentration 10 uM, cell line HepG2-A16-CD81EGFP
Conditions: human, HepG2-A16-CD81EGFP cells; read-out: INHIBITION
Summary of the method: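 Uninfected HepG2-A16-CD81EGFP cells, 3 × 10^3 per well, 1536-well, plated on prespotted compound at 10 μM final, parasite-free screening media added to match infected plates; puromycin 10 μM positive, DMSO 0.5% negative; run in parallel with 48 h PbLuc assay at 37 °C, 5% CO2; viability by CellTiter-Glo luminescence, normalized to controls.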

Which cytotoxicity at 10 µM does the source give for `CCS(=O)(=O)c1ccc2oc([C@H]3CCN(CC4CCCCC4)C3)nc2c1` here?
Its cytotoxicity at 10 µM is 41%.

For `COc1cc(OC)c2c(=O)oc(CC(O)CC(C)=O)cc2c1` (stereo unspecified), which cytotoxicity at 10 µM is on record?
The cytotoxicity at 10 µM was 5.73%.

Which cytotoxicity at 10 µM does the source give for `Cc1csc([C@H]2C[C@@H]3CCN(Cc4cnn(C)c4)C[C@H]3O2)n1` here?
Its cytotoxicity at 10 µM is -3.9%.

With `O=C(NCc1ccccn1)c1nnn(-c2ccc(Br)cc2)n1` as the molecule, how does the cytotoxicity at 10 µM read?
Its cytotoxicity at 10 µM is 1.47%.

For `CSc1nsc(NC(=O)c2cc(C3CC3)nn2C)n1`, which cytotoxicity at 10 µM is on record?
The cytotoxicity at 10 µM was 6.86%.

For `O=C(Nc1cnn(-c2ccccc2Cl)c1)NC1CCC(O)CC1` (stereo unspecified), which cytotoxicity at 10 µM is on record?
Its cytotoxicity at 10 µM is -2.49%.

For `CC(O)CN1CCN(Cc2coc(-c3ccccc3Cl)n2)CC1` (stereo unspecified), which cytotoxicity at 10 µM is on record?
Its cytotoxicity at 10 µM is -4.73%.

With `CN(Cc1cc(Br)cn1C)C(=O)c1cscn1` as the molecule, how does the cytotoxicity at 10 µM read?
The cytotoxicity at 10 µM was -0.37%.

Which cytotoxicity at 10 µM does the source give for `O=C(NS(=O)(=O)Cc1cc(-c2ccccc2)no1)C1CCOCC1` here?
Its cytotoxicity at 10 µM is -2.85%.

With `Cc1ccc(-c2cc(C(=O)NCCN3CCOCC3)n[nH]2)s1` as the molecule, how does the cytotoxicity at 10 µM read?
Its cytotoxicity at 10 µM is -6.45%.

Which cytotoxicity at 10 µM does the source give for `COc1ccc(C(=O)NCCNC(=O)c2cncnc2C)cc1` here?
The cytotoxicity at 10 µM was 7.98%.

With `O=C(NCCNc1ncccn1)NCc1cccc(OC(F)F)c1` as the molecule, how does the cytotoxicity at 10 µM read?
Its cytotoxicity at 10 µM is -2.64%.

Which cytotoxicity at 10 µM does the source give for `Cc1ccc(-c2ccsc2C(=O)NC2CCS(=O)(=O)C2)cc1` (stereo unspecified) here?
The cytotoxicity at 10 µM was 1.07%.

For `CC(Cn1cccn1)NC(=O)Nc1cccnc1` (stereo unspecified), which cytotoxicity at 10 µM is on record?
Its cytotoxicity at 10 µM is -2.9%.

With `COc1ccc(NC(=O)NC(C)Cn2cccn2)cn1` (stereo unspecified) as the molecule, how does the cytotoxicity at 10 µM read?
Its cytotoxicity at 10 µM is -5.72%.

With `CN(Cc1cnccn1)C(=O)Nc1cc(F)cc(N2CCCC2)c1` as the molecule, how does the cytotoxicity at 10 µM read?
The cytotoxicity at 10 µM was 1.8%.

Which cytotoxicity at 10 µM does the source give for `CN1CCc2c(NC(=O)NCc3ccccc3Cl)cccc21` here?
Its cytotoxicity at 10 µM is 3.65%.

Which cytotoxicity at 10 µM does the source give for `COCCNC(=O)N1CCN(C(=O)Cc2ccccc2F)CC1` here?
The cytotoxicity at 10 µM was -8.85%.

Which cytotoxicity at 10 µM does the source give for `CC(C)c1nnc2n1CCN(Cc1nc3c(F)cccc3[nH]1)C2` here?
The cytotoxicity at 10 µM was -9.14%.

Which cytotoxicity at 10 µM does the source give for `COc1ccnc(N2CCN(C(=O)c3cnn(C)c3C3CC3)CC2)n1` here?
Its cytotoxicity at 10 µM is -2.88%.

For `Cc1ccc(C(=O)NCC2(O)CCOCC2)cc1Br`, which cytotoxicity at 10 µM is on record?
Its cytotoxicity at 10 µM is -1.3%.

For `COc1cc(F)ccc1C(C(=O)O)N(C)Cc1ccon1` (stereo unspecified), which cytotoxicity at 10 µM is on record?
Its cytotoxicity at 10 µM is -5.31%.

With `CCOc1ccccc1-n1c(CNC)n[nH]c1=O` as the molecule, how does the cytotoxicity at 10 µM read?
Its cytotoxicity at 10 µM is -2.98%.

For `CC(C)n1cnnc1CN1CCC2(CCCN(C3CCCCC3)C2=O)C1` (stereo unspecified), which cytotoxicity at 10 µM is on record?
The cytotoxicity at 10 µM was -123%.

For `CCn1c(N)nc2cc(C(=O)N3CCCN(C)CC3)cnc21`, which cytotoxicity at 10 µM is on record?
The cytotoxicity at 10 µM was -2.43%.

With `CCn1nc(C)c(CN(CCOC)C(=O)c2ccc(=O)[nH]n2)c1C` as the molecule, how does the cytotoxicity at 10 µM read?
Its cytotoxicity at 10 µM is -2.27%.

Which cytotoxicity at 10 µM does the source give for `Cc1ccc(CN2CCN(C(=O)C3CCC3)[C@@H]3CS(=O)(=O)C[C@@H]32)cc1C` here?
The cytotoxicity at 10 µM was 2.09%.

Which cytotoxicity at 10 µM does the source give for `CC(C)CN1CC(C(=O)N(C)CCc2cn[nH]c2)CC1=O` (stereo unspecified) here?
Its cytotoxicity at 10 µM is -4.1%.

Which cytotoxicity at 10 µM does the source give for `CCCn1ncc(C(=O)NCCc2[nH]nc3c2CCCC3)c1C` here?
Its cytotoxicity at 10 µM is -6.63%.

For `Cc1cnc(C(=O)N2CCCC(Cn3cc(C4CC4)nn3)C2)cn1` (stereo unspecified), which cytotoxicity at 10 µM is on record?
Its cytotoxicity at 10 µM is -1.15%.

With `O=C(CC1CCCCC1)NC1CCCCNC1=O` (stereo unspecified) as the molecule, how does the cytotoxicity at 10 µM read?
Its cytotoxicity at 10 µM is 6.82%.

Which cytotoxicity at 10 µM does the source give for `c1ccc(OCCCN2CCOC(CNc3cccnn3)C2)cc1` (stereo unspecified) here?
The cytotoxicity at 10 µM was -0.906%.

Which cytotoxicity at 10 µM does the source give for `Cc1ncc2c(n1)CCN(CCCc1nc3ccccc3o1)C2` here?
Its cytotoxicity at 10 µM is -18.7%.

Which cytotoxicity at 10 µM does the source give for `Cc1cnn(CC2CCCN2C(=O)c2cccc(F)c2F)c1` (stereo unspecified) here?
The cytotoxicity at 10 µM was -1.3%.

With `CCCc1nc(C)c(C(=O)NCCN2CCOCC2)s1` as the molecule, how does the cytotoxicity at 10 µM read?
Its cytotoxicity at 10 µM is -7.75%.

Which cytotoxicity at 10 µM does the source give for `Cc1nn(C)c(Cl)c1C1CCCN1C(=O)c1ccnc(N(C)C)c1` (stereo unspecified) here?
The cytotoxicity at 10 µM was -6.73%.

Which cytotoxicity at 10 µM does the source give for `Cc1nnc(N2CCC(NS(C)(=O)=O)CC2)c(C#N)c1C` here?
Its cytotoxicity at 10 µM is -5.13%.

For `CN(C)C(=O)N1CCC2(CC1)CN(CC1CC1)CC21CCNC1=O` (stereo unspecified), which cytotoxicity at 10 µM is on record?
Its cytotoxicity at 10 µM is 3.67%.

For `COc1c(CNC2CCCOc3ccc(F)cc32)c(C)nn1C` (stereo unspecified), which cytotoxicity at 10 µM is on record?
Its cytotoxicity at 10 µM is 1.51%.

For `CCN(C)c1ncnc2c1CCN(C(=O)N(C)C)CC2`, which cytotoxicity at 10 µM is on record?
The cytotoxicity at 10 µM was -0.0197%.

Which cytotoxicity at 10 µM does the source give for `O=S(=O)(C1CC1)N1C[C@@H]2CN(Cc3ccoc3)CCO[C@@H]2C1` here?
Its cytotoxicity at 10 µM is -142%.

For `c1cn(-c2cncc(C3CCNCC3)n2)cn1`, which cytotoxicity at 10 µM is on record?
The cytotoxicity at 10 µM was -32.5%.

With `Cc1ccc(C(=O)N2CCc3ncnc(-c4cnn(C)c4)c3CC2)cn1` as the molecule, how does the cytotoxicity at 10 µM read?
The cytotoxicity at 10 µM was 7.83%.

With `CCO[C@H]1CO[C@@]2(CCCN(Cc3scnc3C)C2)C1` as the molecule, how does the cytotoxicity at 10 µM read?
The cytotoxicity at 10 µM was -137%.

With `CC(C)OC(=O)N1C[C@@H]2CC[C@H]1CN(C(=O)c1ccccc1)C2` as the molecule, how does the cytotoxicity at 10 µM read?
Its cytotoxicity at 10 µM is 0.608%.

For `O=C(c1ccncc1)N1C[C@H]2CC[C@@H](C1)N(S(=O)(=O)c1cccnc1)C2`, which cytotoxicity at 10 µM is on record?
Its cytotoxicity at 10 µM is -3.51%.

Source: ChEMBL document CHEMBL4513216, “Probing the Open Global Health Chemical Diversity Library for Multistage-Active Starting Points for Next-Generation Antimalarials” (ACS Infect Dis, 2020)
